Published values collected from several papers.
Protocols differ between the studies behind these lines.
MAOB: Amine oxidase [flavin-containing] B (MAOB, Homo sapiens, UniProt P27338)
HCK: Tyrosine-protein kinase HCK (HCK, Homo sapiens, UniProt P08631)

| Structure (SMILES) | target | test | setting | endpoint | result |
| --- | --- | --- | --- | --- | --- |
| C[C@H](NC(=O)C(=O)Nc1ccccc1C(C)(C)C)C(=O)N[C@@H](CC(=O)O)C(=O)COc1c(F)c(F)cc(F)c1F | Caspase-1 (Casp1, Mus musculus, UniProt P29452) | enzyme activity, inhibitor | – | kinact/KI | 4.27e+06 M⁻¹ s⁻¹ |
| CCCCC(=O)Nc1ccc(-c2ccc3ncn(CCC)c(=O)c3c2)cn1 | Serine/threonine-protein kinase NLK (NLK, Homo sapiens, UniProt Q9UBE8) | binding, competition with immobilised ligand | 0.5 µM | remaining binding | 92% |
| C[C@]1(O)CCCN(c2nc(Nc3ccc(S(=O)(=O)N[C@H]4CC[C@H](CN5CCN(c6ccc(C7CCC(=O)NC7=O)cc6F)CC5)CC4)cc3F)ncc2C(F)(F)F)C1 (some centres unmarked) | NUAK family SNF1-like kinase 2 (NUAK2, Homo sapiens, UniProt Q9H093) | binding, competition with immobilised ligand | 1 µM | remaining binding | 45% |
| O=C(Nc1ccc(F)c(F)c1)c1ccc2c(c1)C(=O)NC2=O | MAOB | enzyme activity, inhibitor | 1 µM | inhibition | 90.6% |
| Cc1cc(F)cc2c(CCC(=O)N[C@@H]3C(=O)NC[C@H]3O)c(-c3ccc(F)cc3)[nH]c12 | Histamine H1 receptor (HRH1, Homo sapiens, UniProt P35367) | cell-free assay | 10 µM | inhibition | 17% |
| COc1ccc2oc(-c3ccc4nc(N)oc4c3)c/c(=N\c3ccccc3NC(=O)CCN)c2c1 | HCK | binding | 1 µM | remaining binding | 108% |
| NC/C(=C\F)COc1cccc(Cn2c(=S)[nH]c(=O)c3[nH]cnc32)c1 | Beta-1 adrenergic receptor (ADRB1, Homo sapiens, UniProt P08588) | ligand displacement, radioligand | 10 µM | inhibition | < 50% |
| C#Cc1cc(-c2cc(Nc3nc(N[C@@H](C)c4ccc(F)cn4)ncc3Cl)n[nH]2)ccc1C=O | Serine/threonine-protein kinase N1 (PKN1, Homo sapiens, UniProt Q16512) | enzyme activity, inhibitor | 0.2 µM | inhibition | 38.5% |
| O=C(Nc1ccc(F)c(Br)c1)c1ccc2c(c1)C(=O)NC2=O | MAOB | enzyme activity, inhibitor | 1 µM | inhibition | 97.3% |
| CC(=O)ON=C1C=CC(=C(C#N)c2ccccc2)C=C1 | Receptor-interacting serine/threonine-protein kinase 3 (RIPK3, Homo sapiens, UniProt Q9Y572) | enzyme activity, inhibitor, ADP detection | 20 µM | activity vs control | 110% |
| COc1cccc(NC(=O)c2ccc3c(c2)C(=O)NC3=O)c1 | MAOB | enzyme activity, inhibitor | 1 µM | inhibition | < 5% |
| C1=C/COCc2cc(ccc2OCCN2CCCC2)Nc2nccc(n2)-c2cccc(c2)COC/1 | HCK | binding | 0.1 µM | remaining binding | 100% |
| O=C(Nc1ccc(Cl)cc1)c1ccc2c(c1)C(=O)NC2=O | MAOB | enzyme activity, inhibitor | 1 µM | inhibition | 52% |
| Nc1nc2c(ncn2[C@@H]2O[C@H](COP(=O)(O)O)[C@@H](O)[C@H]2O)c(=O)[nH]1 | GUK1 (Homo sapiens, UniProt Q16774) | enzyme activity, substrate | – | Km | 14.9 µM |
